Screens deposited in PubChem by Johns Hopkins Ion Channel Center.
An excerpt weighted towards active compounds, which were near 3.1% of everything screened.
KCNK3 inh = human KCNK3 channel inhibition, primary screen. CHO-KCNK3 thallium flux, FluxOR fluorescence; stronger effect = lower value. B-score at 10 µM. actives 0.84% (n = 340,000);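 active = B-score under library mean minus 4 SD, starting fluorescence ratio at most library mean plus 5 SD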;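 note: more negative B-score means stronger inhibition of thallium flux through KCNK3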
Target sequence (O14649 whole entry, looked up): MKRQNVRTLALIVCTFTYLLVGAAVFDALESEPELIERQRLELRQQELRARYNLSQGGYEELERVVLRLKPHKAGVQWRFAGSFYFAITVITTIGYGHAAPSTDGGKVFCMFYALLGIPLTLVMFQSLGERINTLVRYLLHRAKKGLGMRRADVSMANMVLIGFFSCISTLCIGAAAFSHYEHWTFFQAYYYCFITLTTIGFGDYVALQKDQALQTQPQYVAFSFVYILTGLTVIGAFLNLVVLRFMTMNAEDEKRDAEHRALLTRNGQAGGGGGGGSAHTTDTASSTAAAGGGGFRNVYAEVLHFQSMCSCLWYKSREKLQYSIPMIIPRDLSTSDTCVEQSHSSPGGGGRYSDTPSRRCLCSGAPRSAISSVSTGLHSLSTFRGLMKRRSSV
hERG protect = shields human hERG channel from block by proarrhythmic agents; Q12809; activation (rescue from dofetilide block), less the hit threshold, % at 10 µM; CHO-hERG, FluxOR thallium flux, dofetilide IC70 present; actives 0.51% (n = 310,000);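 active = activation above the mean of controls blocked by dofetilide plus 5 SD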;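 note: thallium influx through hERG after potassium depolarization seen as dye fluorescence rise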
KCNQ1 block = inhibitors of human KCNQ1 potassium channel; B-score at 10 µM; P51787; CHO-K1 KCNQ1, FluxOR thallium flux fluorescence; stronger effect = higher value; actives 1.3% (n = 310,000);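 active = compounds whose thallium flux B-score, printed positive for inhibition, exceeds three library SD while starting fluorescence stays within three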;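 note: channel opened by potassium depolarization with thallium stimulus after 20 min compound exposure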
KCNK9 block = human KCNK9 channel inhibition. Q9NPC2. HEK293 KCNK9, FluxOR thallium flux fluorescence; stronger effect = lower value. B-score at 10 µM. actives 1.2% (n = 310,000). AID 488922;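 active = ratio B-score over 3 SD below the library mean, with starting fluorescence within 5 SD of its mean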;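 note: negative B-score means less thallium flux so channel inhibition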
KCNQ1 act = potentiates or activates the human KCNQ1 potassium channel; P51787; CHO-K1 KCNQ1, thallium flux FluxOR fluorescence; stronger effect = higher value; B-score at 10 µM; actives 0.35% (n = 310,000); AID 2648;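 active = fluorescence ratio B-score, a plate-corrected score, at least three library SD, with initial intensity B-score within 5 SD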
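Schedule – 37 °C overnight plating, 90-min dark dye load, 20-min compound pretreatment · System – stable KCNQ1 CHO-K1 line · Probe or stimulus – thallium- and potassium-containing depolarizing buffer · Measured by – kinetic FluxOR fluorescence, 10 s baseline plus 110 s post-stimulus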
KCNK9 inh conf = human KCNK9 inhibitor confirmation. shares compounds with KCNK9 block. HEK293 KCNK9 cells, FluxOR thallium flux fluorescence. inhibition, % at 10 µM. actives 43% (n = 4,900). AID 492992;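 active = thallium signal inhibited by more than 5 SD of the compound-free buffer control wells, on both duplicate plates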;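 note: 0% = assay buffer control wells without compound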
Kir2-1 spec = selectivity of KCNK9 modulators against mouse Kir2.1 | shares compounds with KCNK9 block | inhibition, % at 10 µM | actives 4% (n = 4,900) | Kir2.1 cells, FluxOR thallium flux fluorescence;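 active = thallium signal drop more than 5 SD beyond the mean of the no-compound control wells, seen in both duplicate plates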;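 note: signal is fluorescence rise after thallium addition divided by baseline fluorescence; plate controls were assay buffer only for no effect and full block by chlorpromazine control for full effect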
KCNK9 uninduced = non-induced cell nonspecific activity of KCNK9 modulators; shares compounds with KCNK9 block; non-induced KCNK9-HEK293, FluxOR thallium flux; actives 40% (n = 4,900); inhibition, % at 10 µM;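 active = thallium signal drop beyond 5 SD of the untreated control mean, on both duplicate plates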;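 note: plate controls were buffer only IC0 wells for no effect and SID17386958 at its maximal inhibitory level for full effect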
Active calls of the source: *; i = inactive; nt = no result given.

SMILES	KCNK3 inh	hERG protect	KCNQ1 block	KCNK9 block	KCNQ1 act	KCNK9 inh conf	Kir2-1 spec	KCNK9 uninduced
Cc1ccccc1N(CC(=O)NC1CCCCC1)C(=O)c1csnn1	i	-5.6	i	i	i	nt	nt	nt
COc1ccc(NC(=O)CN2C(=O)NC(c3ccccc3)(c3ccccc3)C2=O)cc1OC	i	-2.0	i	-16.2*	i	i	i	i
CN1CCN(c2nc(-c3ccccc3)cc(C(F)(F)F)n2)CC1	i	-15.8	i	i	i	nt	nt	nt
Nc1nnnn1CC(=O)N/N=C/C=C/c1ccccc1	i	-5.5	i	i	i	nt	nt	nt
O=c1oc2ccccc2c(Nc2cc3ccccc3cc2O)c1[N+](=O)[O-]	i	-12.8	i	i	i	i	i	i
NC(=O)c1ccc(OCC(F)(F)F)nc1	i	-7.3	i	i	i	nt	nt	nt
NC(=O)SCC(=O)Nc1ccc(Cl)c(Cl)c1	i	nt	nt	nt	nt	nt	nt	nt
COCCn1c(SCC(=O)N(C)C2CCS(=O)(=O)C2)nc2ccccc2c1=O (stereo not drawn)	i	-9.3	i	i	i	nt	nt	nt
O=C(NCC1CCCO1)c1cc2c([nH]c3ccccc32)c(-c2cccc(Cl)c2)n1 (stereo not drawn)	i	-35.0	12*	-10.8*	i	i	i	i
CC(=O)CCC1C2C(O)C(C(C)C)C(OC(=O)/C=C/c3ccccc3)CC12C (stereo not drawn)	i	-9.6	i	i	i	i	i	i
Cc1ccc(S(=O)(=O)N2CCCCC2)cc1NC(=O)COC(=O)C1=COCCO1	i	-3.5	i	i	i	nt	nt	nt
COc1ccc(OC)c(C(c2nnnn2C2CCCC2)N2CCN(c3ccc(F)cc3)CC2)c1 (stereo not drawn)	i	-1.7	6*	-14.6*	i	51.5%*	i	44.0%*
COc1ccc(Nc2nc(NCC3CCCO3)c3ccccc3n2)c(OC)c1 (stereo not drawn)	i	-11.4	i	i	i	nt	nt	nt
O=C(c1ccc(CSc2nc3ccncc3[nH]2)cc1)N1CCCCCC1	i	-11.8	i	i	i	nt	nt	nt
CC(C)C(=O)N1CCN(c2c(Cl)cccc2[N+](=O)[O-])CC1	i	-7.5	i	i	i	nt	nt	nt
CCN(CC(=O)Nc1ccc2c(c1)CCC2)Cc1nc2ccccc2c(=O)[nH]1	i	-7.9	i	i	i	nt	nt	nt
Cc1cccc(-c2noc(CN(C(=O)C(c3ccccc3)c3ccccc3)C(C)C)n2)c1	-12.1*	-8.9	6*	-17.4*	i	53.5%*	i	i
Cc1cccc(NC(=S)N/N=C(\c2ccccc2)C(C)C)c1	i	-3.4	i	i	i	i	i	i
CCCCC(CC)C(=O)Nc1ccc(S(=O)(=O)N2CCCC2)cc1 (stereo not drawn)	i	-11.9	i	i	i	nt	nt	nt
Cc1cc(NC(=O)CSc2nnc(-c3ccoc3C)n2N)no1	i	-14.5	i	i	i	nt	nt	nt
Cn1cc(/C=N/n2cnc3scc(-c4ccc(Cl)cc4)c3c2=O)c2ccccc21	i	-4.7	i	i	i	i	i	i
O=C(c1ccco1)N1CCN(C(=O)c2ccccc2OCc2ccccc2)CC1	i	nt	nt	nt	nt	nt	nt	nt
COc1ccc(C#Cc2c(-c3ccccc3)n(-c3ccccc3)c3ccc(CO)cc23)cc1	i	nt	nt	nt	nt	nt	nt	nt
CC(C)(C)NC(=O)Cn1nc(C(F)(F)F)c2c1CCCC2	i	-4.5	i	i	i	i	i	i
CC(C)c1ccc(-n2c(-c3ccccc3)c[n+]3c2CCc2ccccc2-3)cc1	i	-49.2	i	-15.7*	i	71.5%*	75.0%*	31.5%*
SMILES	KCNK3 inh	hERG protect	KCNQ1 block	KCNK9 block	KCNQ1 act	KCNK9 inh conf	Kir2-1 spec	KCNK9 uninduced
CCOC(=O)C1CCCN(C(=O)c2ccc(Cl)c(S(=O)(=O)N3CCCCCC3)c2)C1 (stereo not drawn)	i	-12.1	i	i	i	i	i	i
COc1ccccc1CSc1nc2c(c(=O)n(C)c(=O)n2C)n1C	i	-8.9	i	i	i	nt	nt	nt
COc1ccc(NC(=O)O/N=C2/CCCc3ccc(OC)cc32)cc1	i	-10.8	i	-11.8*	i	66.5%*	33.5%*	26.0%*
O=C(Nc1cccc(Cl)c1N1CCCC1)c1cc2ccccc2o1	i	-13.1	i	i	i	nt	nt	nt
CC(c1ccccc1)n1c(SCC(=O)N2CC(=O)Nc3ccccc32)nc2ccccc2c1=O (stereo not drawn)	i	-6.2	i	-9.02*	i	36.5%*	i	i
O=C(CCCOc1ccccc1)NC1CCCc2ccccc21 (stereo not drawn)	i	-5.4	i	i	i	i	i	i
c1ccc2sc(SCSc3nc4ccccc4s3)nc2c1	i	-9.0	i	-12.8*	i	72.0%*	i	38.5%*
O=C(Nc1nc(-c2cc(F)ccc2F)cs1)C1=NN(c2ccccc2)C(=O)CC1	i	-11.8	i	i	i	nt	nt	nt
CCc1ccc(C(=O)N2CCC(c3nc4ccccc4s3)CC2)cc1	i	-12.7	i	i	i	i	i	i
Fc1cccc(NC(=S)N2CCn3cccc3C2c2cccnc2)c1 (stereo not drawn)	i	-18.1	i	i	i	nt	nt	nt
C#CCCOC(=O)N1C2=NC(C(=O)OC)=C(C(=O)OC)[C@@H]3N(CC=C)c4ccccc4[C@]23C[C@H]1C(=O)OC	i	2.7	i	i	i	nt	nt	nt
Cc1cccc(NC(NC(=O)c2ccccc2[N+](=O)[O-])C(Cl)(Cl)Cl)c1 (stereo not drawn)	i	-7.8	i	i	i	nt	nt	nt
CCOC(=O)c1c(-c2ccccc2)c[nH]c1C	i	nt	nt	nt	nt	nt	nt	nt
CC(C)c1ccc(OCc2ccc(C(=O)N3CCN(c4ccccn4)CC3)cc2)cc1	i	-8.1	6*	i	i	i	i	i
O=C(Cc1cccc2ccccc12)N/N=C/c1ccc(Sc2nc3ccccc3s2)o1	i	-4.4	i	i	i	nt	nt	nt
c1cnc(SCCOc2cccc3ccccc23)nc1	i	-2.9	i	-9.91*	i	48.0%*	i	38.0%*
Oc1c(C=Nc2ccc(Cl)cn2)sc2ccccc12	i	-13.4	i	i	i	nt	nt	nt
